This is an account of results in ChEMBL document CHEMBL1141202, “Novel CCR1 antagonists with oral activity in the mouse collagen induced arthritis” (Bioorg Med Chem Lett, 2005).

Series [1] can be described thus: Oral bioavailability in rat. It counts as ADME, organism-based. The following applies: in vivo.
For the next series, the species on record is Rattus norvegicus. Description: Maximum concentration in rat. In kind it is ADME, organism-based. The following applies: in vivo.
A short description of series [2]: Half life in rat. In kind it is ADME, organism-based. As to conditions: in vivo.
Series [3] is described as follows: AUC in rat. In kind it is ADME, organism-based. As to conditions: plasma.
Series [4] deals with T1, C-C chemokine receptor type 1 (Homo sapiens, UniProt P32246).
T1 sequence (P32246 whole entry): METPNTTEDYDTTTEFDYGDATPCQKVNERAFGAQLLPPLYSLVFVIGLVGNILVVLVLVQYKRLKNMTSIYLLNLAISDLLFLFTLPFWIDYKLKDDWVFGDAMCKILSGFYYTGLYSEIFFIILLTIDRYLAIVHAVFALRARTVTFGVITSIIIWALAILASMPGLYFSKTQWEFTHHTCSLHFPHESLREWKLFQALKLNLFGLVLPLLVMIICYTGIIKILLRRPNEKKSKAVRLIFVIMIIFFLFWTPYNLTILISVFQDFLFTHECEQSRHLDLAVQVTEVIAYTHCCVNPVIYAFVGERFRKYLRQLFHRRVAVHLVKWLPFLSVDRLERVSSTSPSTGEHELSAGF
The experiment in a line: Antagonistic activity at human CCR1 in CHO-K1 cells. In kind it is functional, cell-based. In a few lines: (§1)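 CHO-K1 cells stably transfected with human, mouse or rat CCR1; membranes used in a scintillation proximity assay with radiolabelled MIP-1α as ligand.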

Series [5] deals with T2, C-C chemokine receptor type 1 (Mus musculus, UniProt P51675).
T2 sequence (P51675 whole entry): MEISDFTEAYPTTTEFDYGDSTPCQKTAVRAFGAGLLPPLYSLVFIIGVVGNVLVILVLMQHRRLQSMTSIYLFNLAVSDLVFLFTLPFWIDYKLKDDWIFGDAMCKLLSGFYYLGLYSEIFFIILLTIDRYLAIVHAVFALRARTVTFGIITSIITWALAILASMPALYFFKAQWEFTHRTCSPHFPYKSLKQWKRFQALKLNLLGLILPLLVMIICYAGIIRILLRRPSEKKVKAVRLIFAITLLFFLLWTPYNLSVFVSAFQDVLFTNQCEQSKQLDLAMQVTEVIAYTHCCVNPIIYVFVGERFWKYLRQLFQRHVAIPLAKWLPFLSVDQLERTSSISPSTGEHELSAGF
Description: Antagonistic activity at mouse CCR1 in CHO-K1 cells. It counts as functional, cell-based. Put shortly:
as §1

Series [6] deals with T1, C-C chemokine receptor type 1. Description: Antagonistic activity at human CCR1 by inhibition of MIP-1alpha induced calcium mobilization in THP1 cells. It counts as functional, cell-based, THP-1. In a few lines: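 THP-1 cells with native CCR1 expression; preincubated with antagonist 30 min at RT, then stimulated with 3 nM MIP-1α; calcium response read as fluo-4 fluorescence.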
In general terms: A change in cytosolic calcium serves as a functional read-out for many receptors and channels.

The next series concerns the target D(4) dopamine receptor (Homo sapiens, UniProt P21917). The experiment in a line: Inhibition of human dopamine receptor D4.4.
In series [7] the target is Muscarinic acetylcholine receptor M4 (Homo sapiens, UniProt P08173). The experiment in a line: Inhibition of human muscarinic receptor M4.
Series [8] deals with Serotonin 3 (5-HT3) receptor. The experiment in a line: Inhibition of human 5HT3 receptor. In kind it is protein-complex assay.
In the next series the target is D(3) dopamine receptor (Homo sapiens, UniProt P35462). Description: Inhibition of human dopamine receptor D3.
Series [9] has as its target 5-hydroxytryptamine receptor 2B (Homo sapiens, UniProt P41595). The experiment in a line: Inhibition of human 5HT2B receptor.
Series [10] deals with Alpha-2B adrenergic receptor (Homo sapiens, UniProt P18089). The experiment in a line: Inhibition of human adrenergic alpha-2B receptor.
Series [11] has as its target 5-hydroxytryptamine receptor 2C (Homo sapiens, UniProt P28335). The experiment in a line: Inhibition of human 5HT2C receptor.
The target in series [12] is Alpha-2C adrenergic receptor (Homo sapiens, UniProt P18825). The experiment in a line: Inhibition of human adrenergic alpha-2C receptor.
The next series addresses Mu-type opioid receptor (Homo sapiens, UniProt P35372). The experiment in a line: Inhibition of human mu opioid receptor.
Series [13] has as its target Alpha-2A adrenergic receptor (Homo sapiens, UniProt P08913). Description: Inhibition of human adrenergic alpha-2A receptor.
Series [14] has as its target 5-hydroxytryptamine receptor 7 (Homo sapiens, UniProt P34969). Description: Inhibition of human 5HT7 receptor.
The target of series [15] is Delta-type opioid receptor (Homo sapiens, UniProt P41143). Description: Inhibition of human delta opioid receptor.
Series [16] concerns the target C-C chemokine receptor type 3 (Homo sapiens, UniProt P51677). The experiment in a line: Inhibition of human CCR3.
Series [17] concerns the target Muscarinic acetylcholine receptor M5 (Homo sapiens, UniProt P08912). Description: Inhibition of human muscarinic receptor M5.
In a further series the target is D(1A) dopamine receptor (Homo sapiens, UniProt P21728). Description: Inhibition of human dopamine receptor D1.
In series [18] the target is Beta-1 adrenergic receptor (Homo sapiens, UniProt P08588). Description: Inhibition of human adrenergic beta-1 receptor.
For series [19], the target named is C-C chemokine receptor type 6 (Homo sapiens, UniProt P51684). The experiment in a line: Inhibition of human CCR6.
Another series deals with D(2) dopamine receptor (Homo sapiens, UniProt P14416). The experiment in a line: Inhibition of human dopamine receptor D2.
For series [20], the target named is Adrenergic receptor alpha-1 (Homo sapiens, UniProt P35348+P25100+P35368). The experiment in a line: Inhibition of human adrenergic alpha-1 receptor. It counts as protein assay.
Series [21] has as its target Muscarinic acetylcholine receptor M1 (Homo sapiens, UniProt P11229). Description: Inhibition of human muscarinic receptor M1.
Series [22] concerns the target C-C chemokine receptor type 2 (Homo sapiens, UniProt P41597). Description: Inhibition of human CCR2b.
For series [23], the target named is Kappa-type opioid receptor (Homo sapiens, UniProt P41145). Description: Inhibition of human kappa opioid receptor.
For series [24], the target named is Beta-2 adrenergic receptor (Homo sapiens, UniProt P07550). Description: Inhibition of human adrenergic beta-2 receptor.
For series [25], the target named is C-C chemokine receptor type 5 (Mus musculus, UniProt P51682). The experiment in a line: Inhibition of mouse CCR5.
In series [26] the target is 5-hydroxytryptamine receptor 6 (Homo sapiens, UniProt P50406). The experiment in a line: Inhibition of human 5HT6 receptor.
Series [27] has as its target 5-hydroxytryptamine receptor 2A (Homo sapiens, UniProt P28223). Description: Inhibition of human 5HT2A receptor.
Series [28] deals with Muscarinic acetylcholine receptor M2 (Homo sapiens, UniProt P08172). Description: Inhibition of human muscarinic receptor M2.
Series [29] addresses 5-hydroxytryptamine receptor 1A (Homo sapiens, UniProt P08908). The experiment in a line: Inhibition of human 5HT1A receptor.
Series [30] has as its target 5-hydroxytryptamine receptor 1B (Homo sapiens, UniProt P28222). The experiment in a line: Inhibition of human 5HT1B receptor.
The target of series [31] is Muscarinic acetylcholine receptor M3 (Homo sapiens, UniProt P20309). The experiment in a line: Inhibition of human muscarinic receptor M3.

Bounds are passed on as bounds.

Chain of Delta-type opioid receptor (P41143 whole entry): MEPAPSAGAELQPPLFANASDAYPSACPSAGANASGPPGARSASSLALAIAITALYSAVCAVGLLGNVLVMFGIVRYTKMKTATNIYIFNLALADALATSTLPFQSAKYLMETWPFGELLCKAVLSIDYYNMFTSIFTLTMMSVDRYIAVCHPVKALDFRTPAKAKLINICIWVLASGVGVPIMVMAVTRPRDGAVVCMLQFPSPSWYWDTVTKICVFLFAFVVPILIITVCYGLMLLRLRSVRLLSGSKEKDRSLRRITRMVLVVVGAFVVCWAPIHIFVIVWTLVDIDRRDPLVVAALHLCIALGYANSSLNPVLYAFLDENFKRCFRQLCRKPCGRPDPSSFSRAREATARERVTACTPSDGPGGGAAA
Chain of Mu-type opioid receptor (P35372 whole entry): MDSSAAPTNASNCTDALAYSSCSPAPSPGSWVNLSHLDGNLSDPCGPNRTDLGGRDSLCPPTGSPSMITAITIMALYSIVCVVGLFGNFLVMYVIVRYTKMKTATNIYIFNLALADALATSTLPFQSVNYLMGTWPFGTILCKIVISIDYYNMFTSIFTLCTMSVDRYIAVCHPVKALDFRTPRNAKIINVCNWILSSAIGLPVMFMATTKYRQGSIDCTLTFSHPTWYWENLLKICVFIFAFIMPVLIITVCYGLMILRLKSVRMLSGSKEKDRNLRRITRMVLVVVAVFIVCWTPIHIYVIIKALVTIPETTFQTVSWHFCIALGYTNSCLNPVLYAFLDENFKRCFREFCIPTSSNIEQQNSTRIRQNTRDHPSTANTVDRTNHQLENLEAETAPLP
Chain of C-C chemokine receptor type 6 (P51684 whole entry): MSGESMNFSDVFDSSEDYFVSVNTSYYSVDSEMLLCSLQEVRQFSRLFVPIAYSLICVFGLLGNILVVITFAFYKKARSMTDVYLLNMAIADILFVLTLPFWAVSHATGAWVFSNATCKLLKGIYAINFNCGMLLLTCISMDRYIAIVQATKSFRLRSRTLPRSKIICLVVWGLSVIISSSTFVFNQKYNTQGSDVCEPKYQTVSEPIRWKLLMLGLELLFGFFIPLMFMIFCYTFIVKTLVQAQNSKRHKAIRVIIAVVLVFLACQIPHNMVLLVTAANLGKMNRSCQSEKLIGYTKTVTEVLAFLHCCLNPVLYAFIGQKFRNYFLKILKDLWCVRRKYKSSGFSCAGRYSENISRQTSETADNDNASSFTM
Chain of Muscarinic acetylcholine receptor M2 (P08172 whole entry): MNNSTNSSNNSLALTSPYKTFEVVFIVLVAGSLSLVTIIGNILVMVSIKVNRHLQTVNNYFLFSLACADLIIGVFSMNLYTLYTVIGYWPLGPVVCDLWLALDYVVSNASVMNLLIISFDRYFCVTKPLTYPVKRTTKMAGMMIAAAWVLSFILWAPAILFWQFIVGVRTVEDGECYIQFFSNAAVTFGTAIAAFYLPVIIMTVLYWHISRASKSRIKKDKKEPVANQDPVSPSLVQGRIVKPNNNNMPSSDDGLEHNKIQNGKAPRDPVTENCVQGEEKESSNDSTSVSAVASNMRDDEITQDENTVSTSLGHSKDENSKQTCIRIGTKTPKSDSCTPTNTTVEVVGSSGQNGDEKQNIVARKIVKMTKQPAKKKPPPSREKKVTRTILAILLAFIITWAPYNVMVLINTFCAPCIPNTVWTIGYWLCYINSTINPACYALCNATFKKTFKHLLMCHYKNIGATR
Chain of 5-hydroxytryptamine receptor 7 (P34969 whole entry): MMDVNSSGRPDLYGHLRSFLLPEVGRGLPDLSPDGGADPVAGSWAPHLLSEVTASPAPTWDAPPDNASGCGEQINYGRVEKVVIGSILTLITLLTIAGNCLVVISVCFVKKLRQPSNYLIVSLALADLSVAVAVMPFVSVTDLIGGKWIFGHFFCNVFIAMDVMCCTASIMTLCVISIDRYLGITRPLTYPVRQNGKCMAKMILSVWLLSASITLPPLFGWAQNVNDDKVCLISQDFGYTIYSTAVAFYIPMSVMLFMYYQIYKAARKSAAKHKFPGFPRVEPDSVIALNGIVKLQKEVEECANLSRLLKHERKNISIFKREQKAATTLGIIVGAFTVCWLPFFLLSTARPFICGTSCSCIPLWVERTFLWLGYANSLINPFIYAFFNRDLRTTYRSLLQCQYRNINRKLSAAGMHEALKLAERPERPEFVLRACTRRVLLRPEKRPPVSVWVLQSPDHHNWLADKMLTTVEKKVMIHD
Chain of Alpha-2B adrenergic receptor (P18089 whole entry): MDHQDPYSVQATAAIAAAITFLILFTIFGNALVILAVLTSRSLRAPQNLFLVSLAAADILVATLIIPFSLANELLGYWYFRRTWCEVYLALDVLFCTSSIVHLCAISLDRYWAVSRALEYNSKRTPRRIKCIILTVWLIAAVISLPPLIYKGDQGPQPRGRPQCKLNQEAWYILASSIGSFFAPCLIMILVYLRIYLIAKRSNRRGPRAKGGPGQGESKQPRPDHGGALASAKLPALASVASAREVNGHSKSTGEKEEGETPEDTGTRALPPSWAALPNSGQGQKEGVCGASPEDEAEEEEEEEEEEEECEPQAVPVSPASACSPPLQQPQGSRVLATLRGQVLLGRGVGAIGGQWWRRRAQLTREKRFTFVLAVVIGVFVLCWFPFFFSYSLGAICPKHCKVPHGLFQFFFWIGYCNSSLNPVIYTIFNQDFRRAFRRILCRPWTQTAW
Chain of 5-hydroxytryptamine receptor 2C (P28335 whole entry): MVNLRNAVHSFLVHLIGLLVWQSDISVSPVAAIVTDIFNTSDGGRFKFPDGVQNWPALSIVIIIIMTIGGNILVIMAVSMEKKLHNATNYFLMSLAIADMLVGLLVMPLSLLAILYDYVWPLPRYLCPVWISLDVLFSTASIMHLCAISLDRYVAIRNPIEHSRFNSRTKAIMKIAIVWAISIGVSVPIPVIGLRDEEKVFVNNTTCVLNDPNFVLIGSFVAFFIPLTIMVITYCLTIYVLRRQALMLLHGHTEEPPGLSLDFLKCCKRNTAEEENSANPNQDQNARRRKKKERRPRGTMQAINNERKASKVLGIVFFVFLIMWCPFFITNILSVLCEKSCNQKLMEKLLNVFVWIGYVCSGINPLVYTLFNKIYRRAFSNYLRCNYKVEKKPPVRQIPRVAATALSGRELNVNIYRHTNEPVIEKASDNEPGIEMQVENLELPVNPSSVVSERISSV
Chain of 5-hydroxytryptamine receptor 1B (P28222 whole entry): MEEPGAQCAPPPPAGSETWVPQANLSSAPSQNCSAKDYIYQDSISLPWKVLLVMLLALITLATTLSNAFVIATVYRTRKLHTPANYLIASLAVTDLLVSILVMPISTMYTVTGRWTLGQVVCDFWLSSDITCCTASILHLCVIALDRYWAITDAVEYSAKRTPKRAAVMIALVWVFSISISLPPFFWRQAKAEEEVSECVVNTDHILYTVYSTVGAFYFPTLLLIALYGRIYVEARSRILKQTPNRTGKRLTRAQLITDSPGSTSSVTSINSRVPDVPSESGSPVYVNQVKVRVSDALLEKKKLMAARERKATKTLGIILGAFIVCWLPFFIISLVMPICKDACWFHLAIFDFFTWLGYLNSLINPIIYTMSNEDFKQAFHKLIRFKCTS
Chain of Muscarinic acetylcholine receptor M3 (P20309 whole entry): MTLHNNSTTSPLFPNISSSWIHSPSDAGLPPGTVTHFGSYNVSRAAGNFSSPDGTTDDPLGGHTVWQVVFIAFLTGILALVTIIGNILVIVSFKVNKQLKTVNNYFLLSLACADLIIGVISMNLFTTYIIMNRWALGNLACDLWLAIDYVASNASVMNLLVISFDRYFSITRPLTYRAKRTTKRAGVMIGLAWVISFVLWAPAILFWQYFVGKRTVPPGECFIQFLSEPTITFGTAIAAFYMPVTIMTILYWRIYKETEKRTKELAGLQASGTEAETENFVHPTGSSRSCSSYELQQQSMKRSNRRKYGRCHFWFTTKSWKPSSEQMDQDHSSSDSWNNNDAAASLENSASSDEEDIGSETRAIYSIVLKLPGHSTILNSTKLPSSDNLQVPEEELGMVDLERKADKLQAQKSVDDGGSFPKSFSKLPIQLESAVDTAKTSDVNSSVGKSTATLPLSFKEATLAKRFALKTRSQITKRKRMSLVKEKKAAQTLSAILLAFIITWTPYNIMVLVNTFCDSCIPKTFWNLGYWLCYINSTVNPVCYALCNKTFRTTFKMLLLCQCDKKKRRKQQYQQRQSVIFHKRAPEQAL
Chain of C-C chemokine receptor type 5 (P51682 whole entry): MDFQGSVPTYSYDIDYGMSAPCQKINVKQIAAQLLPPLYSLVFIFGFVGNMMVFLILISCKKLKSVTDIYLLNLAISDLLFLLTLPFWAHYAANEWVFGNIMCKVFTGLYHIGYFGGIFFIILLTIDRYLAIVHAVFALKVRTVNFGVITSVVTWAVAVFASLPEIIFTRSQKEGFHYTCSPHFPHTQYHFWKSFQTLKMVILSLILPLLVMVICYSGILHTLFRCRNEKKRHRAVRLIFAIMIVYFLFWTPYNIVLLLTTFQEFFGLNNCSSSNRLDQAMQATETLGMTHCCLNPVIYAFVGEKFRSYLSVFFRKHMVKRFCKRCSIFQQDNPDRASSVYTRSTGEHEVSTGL
Chain of D(2) dopamine receptor (P14416 whole entry): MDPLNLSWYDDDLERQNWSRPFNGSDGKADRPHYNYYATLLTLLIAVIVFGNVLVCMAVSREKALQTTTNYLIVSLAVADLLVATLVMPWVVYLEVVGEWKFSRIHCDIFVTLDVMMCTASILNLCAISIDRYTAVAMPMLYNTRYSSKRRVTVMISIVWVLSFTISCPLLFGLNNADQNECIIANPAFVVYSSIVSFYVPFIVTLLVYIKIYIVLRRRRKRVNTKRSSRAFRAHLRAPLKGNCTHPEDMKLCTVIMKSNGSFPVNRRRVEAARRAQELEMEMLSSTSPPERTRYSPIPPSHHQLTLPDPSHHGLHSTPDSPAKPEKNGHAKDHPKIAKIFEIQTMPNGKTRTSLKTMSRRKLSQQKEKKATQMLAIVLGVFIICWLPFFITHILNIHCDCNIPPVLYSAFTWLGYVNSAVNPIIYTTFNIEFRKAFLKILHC

One may read the bioavailability as dose-corrected exposure relative to a reference, in per cent. A higher bioavailability goes with much systemic uptake. Usually Cmax stands for the peak of the concentration-time curve. One may read the half-life as how long it takes for the measured level to halve. As a reminder, the AUC is concentration integrated over time. Lower therefore signals low exposure. The compound `C[C@@H]1CN(Cc2ccc(F)cc2)CCN1C(=O)/C=C/c1ccc(Cl)cc1NC(N)=O` gave a bioavailability in series [1] of 90%. This compound had a Cmax in the series filed under Rattus norvegicus of 934 nM. This compound also had a half-life in series [2] of 11 h. In series [3], this compound registered an AUC of 487 ng·h/mL.

As usually defined, the IC50 is the midpoint of a concentration-inhibition curve. On to `CC(=O)Nc1cc2ccccc2cc1/C=C/C(=O)N1CCN(Cc2ccc(F)cc2)C[C@H]1C`, for which the IC50 in series [4] worked out at 0.08 µM; in series [5], 0.5 µM; in series [6], 0.013 µM.

Consider `CC(=O)Nc1cc2ncccc2cc1/C=C/C(=O)N1CCN(Cc2ccc(F)cc2)C[C@H]1C`, for which the values for the IC50 in series [4], in series [5] and in series [6] were 0.03 µM, 1 µM and 0.02 µM, respectively.

Turning to `COc1cc(/C=C/C(=O)N2C3CCC2CN(Cc2ccc(F)cc2)C3)c(NC(C)=O)cc1Cl`, the IC50 in series [4] worked out at 0.007 µM; in series [5] it was 0.004 µM. The bioavailability in series [1] came to 83%. In addition, the Cmax in the series filed under Rattus norvegicus came to 80 nM. The same compound gave a half-life in series [2] of 5.1 h. In series [3], this compound returned an AUC of 158 ng·h/mL.

As for `CC(=O)Nc1cc(Cl)ccc1CCC(=O)N1CCN(Cc2ccc(F)cc2)C[C@H]1C`, the IC50 in [4] was found to be 0.36 µM.

Take `C[C@@H]1CN(Cc2ccc(F)cc2)CCN1C(=O)COc1ccc(Cl)cc1NC(N)=O.Cl` [BX 471]: in series [1], the bioavailability worked out at 100%. Also, the Cmax in the series listed under Rattus norvegicus is 400 nM. In addition, the half-life in series [2] was 1.9 h. Moreover, the AUC in series [3] is 139 ng·h/mL.

In series [4], `CC(=O)Nc1cc(Cl)ccc1/C=C/C(=O)N1CCCN(Cc2ccc(F)cc2)C[C@H]1C` came in with an IC50 of 1.6 µM.

Take `CC(=O)Nc1cc2ncccc2cc1/C=C/C(=O)N1C2CCC1CN(Cc1ccc(F)cc1)C2`: the IC50 in [4] was determined as 0.15 µM; in series [5] it was 0.05 µM.

As for `COc1cc2c(cc1Cl)NC(=O)NC2CC(=O)N1CCN(Cc2ccc(F)cc2)C[C@H]1C` (stereo partly drawn), in [4], the IC50 came to 0.8 µM.

Turning to `COc1cc(/C=C/C(=O)N2CCN(Cc3ccc(F)cc3)C[C@H]2C)c(NC(C)=O)cc1Cl`, the bioavailability in series [1] turned out to be 100%. Moreover, in the series listed under Rattus norvegicus, the peak level (Cmax) was 396 nM. In addition, the half-life in series [2] was 4.1 h. Also, the AUC in [3] came to 750 ng·h/mL.

`CC(=O)Nc1cc(Cl)ccc1/C=C/C(=O)N1CC2CCC(C1)N2Cc1ccc(F)cc1` returned an IC50 in [4] of 0.3 µM.

For `CN(C)CC(=O)Nc1cc(Cl)ccc1/C=C/C(=O)N1C2CCC1CN(Cc1ccc(F)cc1)C2`, the IC50 in series [4] worked out at 0.03 µM; in series [5] it was 0.04 µM; in series [6], 0.009 µM. This compound also returned a bioavailability in series [1] of 77%. In the series filed under Rattus norvegicus, this compound came in with a Cmax of 407 nM. In series [2], this compound showed a half-life of 2.92 h. This compound also yielded an AUC in series [3] of 1070 ng·h/mL.

For the compound `CC(=O)Nc1cc(Cl)ccc1/C=C/C(=O)N1C[C@H]2C[C@@H]1CN2Cc1ccc(F)cc1`, in series [4], the IC50 stood at 1.7 µM.

As for `CC(=O)Nc1cc(Cl)ccc1/C=C/C(=O)N1C2CCC1CN(Cc1ccc(F)cc1)C2`, the IC50 in series [4] amounted to 0.2 µM.

For `CC(=O)Nc1cc(Cl)ccc1/C=C/C(=O)N1CCN(Cc2ccc(F)cc2)C[C@H]1C`, the IC50 (at D(4) dopamine receptor; in [7]; in [8]; at D(3) dopamine receptor; in series [9]; in [10]) was more than 1 µM each time. Also, the IC50 (in series [11]; in series [12]; at Mu-type opioid receptor; in [13]; in series [14]; in [15]) was more than 1 µM in each case. Besides, the half-inhibitory concentration (IC50) in series [16] was more than 10 µM; in series [17], more than 1 µM; at D(1A) dopamine receptor, more than 1 µM; in [18], more than 1 µM; in series [19] it was more than 100 µM; at D(2) dopamine receptor, more than 1 µM. For the same compound, the 50% inhibitory concentration (IC50) in series [20] is more than 1 µM; in series [21], more than 1 µM; in [22], more than 10 µM; in series [23] it was more than 1 µM; in series [24] it was more than 1 µM; in series [25], more than 10 µM. The IC50 in series [26], in series [27], in series [28], in series [29], in [30] and in series [31] was more than 1 µM throughout. The compound further returned a bioavailability in series [1] of 95%. Besides, in the series listed under Rattus norvegicus, the highest level (Cmax) was 850 nM. The compound further had a half-life in series [2] of 16.5 h. Also, the AUC in series [3] amounted to 784 ng·h/mL.
